# Results: ChEMBL document CHEMBL4699443, “Position of lipidation influences anticancer activity of Smac analogs” (Bioorg Med Chem Lett, 2019)
# Non-standard residues stand in square brackets, D forms with d. Residues, ends and D or L forms follow the SMILES beside them. *: point of attachment. Pro(cis-4-OPh) = O=C(O)[C@@H]1C[C@H](Oc2ccccc2)CN1; Bip = N[C@@H](Cc1ccc(-c2ccccc2)cc1)C(=O)O; X2 = CCCCCCCCCCCCCCCCCCS(=O)(=O)CCN*; Tle = CC(C)(C)[C@H](N)C(=O)O; X1 = CCCCCCCCCCCCCCCCCCSCCN*; NMeA = CN[C@@H](C)C(=O)O
# Legend:
# [1] = tested on: THP-1; experiment: Antiproliferative activity against human THP1 cells assessed as growth inhibition after 48 hrs by PrestoBlue dye based fluorescence assay; type: functional, cell-based; conditions: THP-1, 48 h
# [2] = Drug level in C57BL/6 mouse plasma at 10 mg/kg, sc after 30 mins by LC-MS analysis; type: ADME, organism-based; conditions: in vivo, 0.5 h
# Procedure, shortened: (§1)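 Mice individually weighed, then given a single SC dose of 10 mg/kg. Blood taken by retro-orbital bleeding at set time points. Plasma levels measured by triple-quadrupole LC/MS; plasma half-life derived from these levels.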
# [3] = tested on: KOPN-8; experiment: Induction of apoptosis in human KOPN8 cells assessed as necrotic cells at 10 uM after 24 hrs by AnnexinV/PI-staining based flow cytometry; type: functional
# Procedure, shortened: (§2)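 KOPN-8 cells treated with 1 or 10 μM compound, alone or as an equimolar two-compound mixture. Cultured for a time course, then stained with annexin V and propidium iodide. Read by flow cytometry; populations gated by annexin V/PI staining, including annexin V+/PI+ double positives.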
# [4] = Antiproliferative activity against human UM-SCC-178 cells assessed as growth inhibition after 48 hrs by PrestoBlue dye based fluorescence assay; type: functional, cell-based; conditions: UM-SCC-178, 48 h
# [5] = Tmax in C57BL/6 mouse at 10 mg/kg, sc by LC-MS analysis; type: ADME, organism-based; conditions: in vivo; procedure, shortened: as §1
# [6] = tested on: KOPN-8; experiment: Induction of apoptosis in human KOPN8 cells assessed as early apoptotic cells at 10 uM after 168 hrs by AnnexinV/PI-staining based flow cytometry; type: functional; procedure, shortened: as §2
# [7] = tested on: KOPN-8; experiment: Induction of apoptosis in human KOPN8 cells assessed as viable cells at 10 uM after 168 hrs by AnnexinV/PI-staining based flow cytometry; type: functional; conditions: read-out: Activity; procedure, shortened: as §2
# [8] = Antiproliferative activity against human M233 cells assessed as growth inhibition after 48 hrs by PrestoBlue dye based fluorescence assay; type: functional, cell-based; conditions: M233, 48 h
# [9] = tested on: KOPN-8; experiment: Induction of apoptosis in human KOPN8 cells assessed as late apoptotic cells at 10 uM after 48 hrs by AnnexinV/PI-staining based flow cytometry; type: functional; procedure, shortened: as §2
# [10] = tested on: KOPN-8; experiment: Induction of apoptosis in human KOPN8 cells assessed as viable cells at 10 uM after 24 hrs by AnnexinV/PI-staining based flow cytometry; type: functional; conditions: read-out: Activity; procedure, shortened: as §2
# [11] = tested on: KOPN-8; experiment: Induction of apoptosis in human KOPN8 cells assessed as viable cells at 10 uM after 48 hrs by AnnexinV/PI-staining based flow cytometry; type: functional; conditions: read-out: Activity; procedure, shortened: as §2
# [12] = Cmax in C57BL/6 mouse at 10 mg/kg, sc by LC-MS analysis; type: ADME, organism-based; parameters: route subcutaneous, dose 10 mg/kg; conditions: in vivo; procedure, shortened: as §1
# [13] = tested on: KOPN-8; experiment: Induction of apoptosis in human KOPN8 cells assessed as necrotic cells at 10 uM after 48 hrs by AnnexinV/PI-staining based flow cytometry; type: functional; procedure, shortened: as §2
# [14] = tested on: KOPN-8; experiment: Induction of apoptosis in human KOPN8 cells assessed as necrotic cells at 10 uM after 72 hrs by AnnexinV/PI-staining based flow cytometry; type: functional; procedure, shortened: as §2
# [15] = tested on: KOPN-8; experiment: Induction of apoptosis in human KOPN8 cells assessed as early apoptotic cells at 10 uM after 72 hrs by AnnexinV/PI-staining based flow cytometry; type: functional; procedure, shortened: as §2
# [16] = Antiproliferative activity against human UM-SCC-12 cells assessed as growth inhibition after 48 hrs by PrestoBlue dye based fluorescence assay; type: functional, cell-based; conditions: UM-SCC-12, 48 h
# [17] = Antiproliferative activity against human UM-SCC-5 cells assessed as growth inhibition after 48 hrs by PrestoBlue dye based fluorescence assay; type: functional, cell-based; conditions: UM-SCC-5, 48 h
# [18] = tested on: MDA-MB-361; experiment: Antiproliferative activity against human MDA-MB-361 cells assessed as growth inhibition after 48 hrs by PrestoBlue dye based fluorescence assay; type: functional, cell-based; conditions: MDA-MB-361, 48 h
# [19] = tested on: T84; experiment: Antiproliferative activity against human T84 cells assessed as growth inhibition after 48 hrs by PrestoBlue dye based fluorescence assay; type: functional, cell-based; conditions: T84, 48 h
# [20] = tested on: KOPN-8; experiment: Induction of apoptosis in human KOPN8 cells assessed as late apoptotic cells at 10 uM after 72 hrs by AnnexinV/PI-staining based flow cytometry; type: functional; procedure, shortened: as §2
# [21] = tested on: KOPN-8; experiment: Induction of apoptosis in human KOPN8 cells assessed as late apoptotic cells at 10 uM after 24 hrs by AnnexinV/PI-staining based flow cytometry; type: functional; procedure, shortened: as §2
# [22] = tested on: PC-3; experiment: Antiproliferative activity against human PC-3 cells assessed as growth inhibition after 48 hrs by PrestoBlue dye based fluorescence assay; type: functional, cell-based; conditions: PC-3, 48 h
# [23] = tested on: KOPN-8; experiment: Antiproliferative activity against human KOPN-8 cells assessed as growth inhibition after 48 hrs by PrestoBlue dye based fluorescence assay; type: functional, cell-based; conditions: KOPN-8, 48 h
# [24] = tested on: BT-474; experiment: Antiproliferative activity against human BT-474 cells assessed as growth inhibition after 48 hrs by PrestoBlue dye based fluorescence assay; type: functional, cell-based; conditions: BT-474, 48 h
# [25] = tested on: KOPN-8; experiment: Induction of apoptosis in human KOPN8 cells assessed as late apoptotic cells at 10 uM after 168 hrs by AnnexinV/PI-staining based flow cytometry; type: functional; procedure, shortened: as §2
# [26] = tested on: KOPN-8; experiment: Induction of apoptosis in human KOPN8 cells assessed as early apoptotic cells at 10 uM after 24 hrs by AnnexinV/PI-staining based flow cytometry; type: functional; procedure, shortened: as §2
# [27] = tested on: KOPN-8; experiment: Induction of apoptosis in human KOPN8 cells assessed as increase in caspase 9 activity at 0.1 to 50 uM after 24 hrs by Caspase-glo reagent based microplate reader analysis relative to control; type: functional; conditions: dose microM 0.1-50
# [28] = tested on: KOPN-8; experiment: Induction of apoptosis in human KOPN8 cells assessed as early apoptotic cells at 10 uM after 48 hrs by AnnexinV/PI-staining based flow cytometry; type: functional; procedure, shortened: as §2
# [29] = Antiproliferative activity against human M263 cells assessed as growth inhibition after 48 hrs by PrestoBlue dye based fluorescence assay; type: functional, cell-based; conditions: M263, 48 h
# [30] = tested on: MDA-MB-361; experiment: Antitumor activity against sc dosed human MDA-MB-361 cells xenografted in BALB mouse administered up to 12 days by caliper analysis; type: functional, organism-based; conditions: dose mg/kg 10-20, time 12.0 day
# Procedure, shortened: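 Tumor-bearing mice, subcutaneous engraftment model; compound given SC at 10 or 20 mg/kg in 2% Cremophor EL, 2×5 injections (10 doses total). Read-out is tumor growth delay in days, taken at a tumor volume of 500 mm3.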
# [31] = tested on: HL-60; experiment: Antiproliferative activity against human HL60 cells assessed as growth inhibition after 48 hrs by PrestoBlue dye based fluorescence assay; type: functional, cell-based; conditions: HL-60, 48 h
# [32] = tested on: KOPN-8; experiment: Induction of apoptosis in human KOPN8 cells assessed as viable cells at 10 uM after 72 hrs by AnnexinV/PI-staining based flow cytometry; type: functional; conditions: read-out: Activity; procedure, shortened: as §2
# [33] = tested on: KOPN-8; experiment: Induction of apoptosis in human KOPN8 cells assessed as necrotic cells at 10 uM after 168 hrs by AnnexinV/PI-staining based flow cytometry; type: functional; procedure, shortened: as §2
# [34] = tested on: HepG2; experiment: Antiproliferative activity against human HepG2 cells assessed as growth inhibition after 48 hrs by PrestoBlue dye based fluorescence assay; type: functional, cell-based; conditions: HepG2, 48 h
# [35] = tested on: HCT-116; experiment: Antiproliferative activity against human HCT116 cells assessed as growth inhibition after 48 hrs by PrestoBlue dye based fluorescence assay; type: functional, cell-based; conditions: HCT-116, 48 h
# [36] = tested on: PANC-1; experiment: Antiproliferative activity against human PANC-1 cells assessed as growth inhibition after 48 hrs by PrestoBlue dye based fluorescence assay; type: functional, cell-based; conditions: PANC-1, 48 h
# [37] = tested on: MCF7; experiment: Antiproliferative activity against human MCF7 cells assessed as growth inhibition after 48 hrs by PrestoBlue dye based fluorescence assay; type: functional, cell-based; conditions: MCF7, 48 h
# [38] = tested on: FaDu; experiment: Antiproliferative activity against human FADU cells assessed as growth inhibition after 48 hrs by PrestoBlue dye based fluorescence assay; type: functional, cell-based
# [39] = Antiproliferative activity against human UM-SCC-6 cells assessed as growth inhibition after 48 hrs by PrestoBlue dye based fluorescence assay; type: functional, cell-based; conditions: UM-SCC-6, 48 h
# [40] = tested on: Hep 3B2; experiment: Antiproliferative activity against human Hep3B cells assessed as growth inhibition after 48 hrs by PrestoBlue dye based fluorescence assay; type: functional, cell-based
# [41] = tested on: SW480; experiment: Antiproliferative activity against human SW480 cells assessed as growth inhibition after 48 hrs by PrestoBlue dye based fluorescence assay; type: functional, cell-based; conditions: SW480, 48 h
# [42] = tested on: SK-MEL-28; experiment: Antiproliferative activity against human SK-MEL-28 cells assessed as growth inhibition after 48 hrs by PrestoBlue dye based fluorescence assay; type: functional, cell-based; conditions: SK-MEL-28, 48 h
# [43] = Antiproliferative activity against human CEMTL cells assessed as growth inhibition after 48 hrs by PrestoBlue dye based fluorescence assay; type: functional, cell-based; conditions: CEM-TL
# [44] = tested on: LNCaP; experiment: Antiproliferative activity against human LNCAP cells assessed as growth inhibition after 48 hrs by PrestoBlue dye based fluorescence assay; type: functional, cell-based
smiles,measurement,setting,value
CCCCCCCCCCCCCCCCCCSCCNC(=O)[C@H](Cc1ccc(-c2ccccc2)cc1)NC(=O)[C@@H]1C[C@H](Oc2ccccc2)CN1C(=O)[C@@H](NC(=O)[C@H](C)NC)C(C)(C)C (H-[NMeA][Tle][Pro(cis-4-OPh)][Bip]-X1),EC50,[1],8.7 µM
same,Cp,[2],7.5633 µM
same,Activity,[3],7.06%
same,EC50,[4],2700 nM
same,Tmax,[5],16 h
same,Activity,[6],1.81%
same,viability at 10 µM,[7],87.6%
same,EC50,[8],9.5 µM
same,Activity,[9],17.8%
same,viability at 10 µM,[10],71%
same,viability at 10 µM,[11],79.3%
same,Cmax,[12],15.1265 µM
same,Activity,[13],1.97%
same,Activity,[14],1.41%
same,Activity,[15],1.27%
same,EC50,[16],1100 nM
same,EC50,[17],960 nM
same,EC50,[18],1700 nM
same,EC50,[19],2000 nM
same,Activity,[20],22.4%
same,Activity,[21],20.3%
same,EC50,[22],2200 nM
same,EC50,[23],1000 nM
same,EC50,[24],320 nM
same,Activity,[25],9.97%
same,Activity,[26],1.67%
same,fold change (FC),[27],1.5
same,Activity,[28],0.94%
same,EC50,[29],2900 nM
same,Activity,[30],Dose-dependent effect
same,EC50,[31],2000 nM
same,viability at 10 µM,[32],74.9%
same,Activity,[33],0.63%
CCCCCCCCCCCCCCCCCCS(=O)(=O)CCNC(=O)[C@H](Cc1ccc(-c2ccccc2)cc1)NC(=O)[C@@H]1C[C@H](Oc2ccccc2)CN1C(=O)[C@@H](NC(=O)[C@H](C)NC)C(C)(C)C (H-[NMeA][Tle][Pro(cis-4-OPh)][Bip]-X2),EC50,[34],2100 nM
same,EC50,[35],1500 nM
same,EC50,[36],4.7 µM
same,EC50,[37],48.2 µM
same,EC50,[38],640 nM
same,EC50,[16],1100 nM
same,EC50,[39],4.8 µM
same,EC50,[40],240 nM
same,EC50,[41],25.7 µM
same,EC50,[22],2300 nM
same,EC50,[42],11.3 µM
same,EC50,[43],14.2 µM
same,EC50,[44],10.5 µM
